The source made the active and inactive calls. The rule behind the calls is not given here.
Key:
U-251 = test: Cytotoxicity against human U251 cells at 50 uM after 48 hrs by SRB assay; type: functional; details: U-251, 48 h
Summary of the method: (§1)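 Cells in RPMI-1640 with 10% FCS at 37 °C, 5% CO2; 5–10 × 10^3 cells/well seeded 24 h, then exposed 48 h to 50 μM compound (DMSO stock; 5-fluorouracil at same concentration as positive control). TCA-fixed at 4 °C 1 h, stained with 0.4% SRB, dye solubilized in 10 mM Tris base, OD 515 nm; % growth inhibition, mean of three experiments in triplicate.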

PC-3 = test: Cytotoxicity against human PC3 cells at 50 uM after 48 hrs by SRB assay; type: functional; details: PC-3, 48 h; summary of the method: as §1
K562 = test: Cytotoxicity against human K562 cells at 50 uM after 48 hrs by SRB assay; type: functional; details: for inhibition at 50 µM: K562, 48 h; summary of the method: as §1
HCT-15 = test: Cytotoxicity against human HCT15 cells at 50 uM after 48 hrs by SRB assay; type: functional; details: for inhibition at 50 µM: HCT-15, 48 h; summary of the method: as §1
MCF7 [1] = test: Cytotoxicity against human MCF7 cells at 50 uM after 48 hrs by SRB assay; type: functional; details: MCF7, 48 h; summary of the method: as §1
SK-LU-1 [2] = test: Cytotoxicity against human SK-LU-1 cells at 50 uM after 48 hrs by SRB assay; type: functional; details: SK-LU-1, 48 h; summary of the method: as §1
SK-LU-1 [3] = test: Cytotoxicity against human SK-LU-1 cells after 48 hrs by SRB assay; type: functional, cell-based; details: SK-LU-1, 48 h
Summary of the method: (§2)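 SRB protein-staining assay: 5–10 × 10^3 cells/well in RPMI-1640/10% FCS, allowed 24 h to attach, then 48 h with compound dissolved from DMSO stock; TCA fixation, 0.4% SRB staining, Tris-solubilized dye read at 515 nm. IC50 from dose-response curve by non-linear regression; mean ± SD of three independent experiments.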

MCF7 [4] = test: Cytotoxicity against human MCF7 cells after 48 hrs by SRB assay; type: functional, cell-based; details: MCF7, 48 h; summary of the method: as §2
SK-LU-1 [5] = test: Cell cycle arrest in human SK-LU-1 cells assessed as accumulation at G2/M phase after 24 hrs by flow cytometry; type: functional
SK-LU-1 [6] = test: Cell cycle arrest in human SK-LU-1 cells assessed as accumulation at S phase after 24 hrs by flow cytometry; type: functional
SK-LU-1 [7] = test: Cell cycle arrest in human SK-LU-1 cells assessed as accumulation at G1 phase after 24 hrs by flow cytometry; type: functional
MCF7 [8] = test: Cell cycle arrest in human MCF7 cells assessed as accumulation at G1 phase after 24 hrs by flow cytometry; type: functional
MCF7 [9] = test: Cell cycle arrest in human MCF7 cells assessed as accumulation at S phase after 24 hrs by flow cytometry; type: functional
MCF7 [10] = test: Cell cycle arrest in human MCF7 cells assessed as accumulation at G2/M phase after 24 hrs by flow cytometry; type: functional
SK-LU-1 [11] = test: Induction of apoptosis in human SK-LU-1 cells assessed as apoptotic cells after 48 hrs using annexin-V-FITC/propidium iodide staining by flow cytometry; type: functional, cell-based
Summary of the method: (§3)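 2.5 × 10^5 cells per well attached 24 h, then treated 48 h with compound or DMSO vehicle at the highest concentration used. Adherent plus floating cells washed in PBS, resuspended in annexin-binding buffer, stained with annexin V-FITC and propidium iodide 10 min in the dark at room temperature; 10,000 events analysed by flow cytometry, quadrants scoring apoptotic versus late apoptotic/necrotic cells.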

SK-LU-1 [12] = test: Induction of apoptosis in human SK-LU-1 cells assessed as necrotic cells after 48 hrs using annexin-V-FITC/propidium iodide staining by flow cytometry; type: functional, cell-based; summary of the method: as §3
[13] = target: Cyclin-dependent kinase 1/cyclin B1 (Homo sapiens) (UniProt P06493+P14635); details: at 7 µM
Cyclin-dependent kinase 1/cyclin B1 (Homo sapiens), sequence (P06493 whole entry, looked up): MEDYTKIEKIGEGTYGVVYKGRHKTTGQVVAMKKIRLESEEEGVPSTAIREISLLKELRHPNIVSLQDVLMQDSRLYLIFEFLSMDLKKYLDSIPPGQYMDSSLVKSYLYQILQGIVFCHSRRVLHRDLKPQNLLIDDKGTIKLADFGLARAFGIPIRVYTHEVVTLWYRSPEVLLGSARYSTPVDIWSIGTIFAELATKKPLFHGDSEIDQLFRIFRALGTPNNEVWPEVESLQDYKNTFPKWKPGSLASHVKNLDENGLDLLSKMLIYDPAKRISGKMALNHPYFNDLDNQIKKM
Cyclin-dependent kinase 1/cyclin B1 (Homo sapiens), sequence (P14635 whole entry, looked up): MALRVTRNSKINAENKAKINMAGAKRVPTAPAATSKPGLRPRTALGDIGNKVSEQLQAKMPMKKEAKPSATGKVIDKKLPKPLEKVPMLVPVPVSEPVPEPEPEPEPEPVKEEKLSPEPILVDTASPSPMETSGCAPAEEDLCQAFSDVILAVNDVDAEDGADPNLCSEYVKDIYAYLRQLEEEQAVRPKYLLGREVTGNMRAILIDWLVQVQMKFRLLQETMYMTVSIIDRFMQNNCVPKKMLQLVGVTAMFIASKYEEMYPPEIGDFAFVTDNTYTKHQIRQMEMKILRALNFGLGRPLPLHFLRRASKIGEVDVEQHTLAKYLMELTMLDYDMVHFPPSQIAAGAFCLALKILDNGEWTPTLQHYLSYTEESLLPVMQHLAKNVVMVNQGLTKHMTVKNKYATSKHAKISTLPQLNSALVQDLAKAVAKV

SMILES	inhibition at 50 µM (U-251)	inhibition at 50 µM (PC-3)	inhibition at 50 µM (K562)	inhibition at 50 µM (HCT-15)	inhibition at 50 µM (MCF7 [1])	inhibition at 50 µM (SK-LU-1 [2])	IC50 (SK-LU-1 [3])	IC50 (MCF7 [4])	inhibition (K562)	Activity (SK-LU-1 [5])	Activity (SK-LU-1 [6])	Activity (SK-LU-1 [7])	Activity (MCF7 [8])	Activity (MCF7 [9])	Activity (MCF7 [10])	Activity (SK-LU-1 [11])	Activity (SK-LU-1 [12])	inhibition [13]	inhibition (HCT-15)
O=c1[nH]cc(F)c(=O)[nH]1 [FLUOROURACIL]	64.2%	45.4%	73.7%	71.3%	65.1%	70.5%	–	–	–	–	–	–	–	–	–	–	–	–	–
FC(F)(F)c1ccc(Nc2nccc(-c3c(C(F)(F)F)nc4ccccn34)n2)cc1	100%	92%	94.2%	94.4%	100%	95%	0.745 µM	0.29 µM	–	–	–	–	–	–	–	–	–	–	–
FC(F)(F)c1ccc(Nc2nccc(-c3cnc4ccccc4c3)n2)cc1	49.8%	22.9%	–	24%	80.9%	35.4%	–	> 50 µM	inactive	–	–	–	–	–	–	–	–	–	–
Cn1cnc2c(NCc3ccccc3)nc(NCCO)nc21 [OLOMOUCINE]	–	–	–	–	–	–	–	–	–	31.8%	19.7%	44.2%	60.6%	15.1%	23.2%	–	–	–	–
Cc1ccc(Nc2nccc(-c3ccnc4ccccc34)n2)cc1	100%	100%	50.9%	100%	100%	100%	1.4 µM	0.6 µM	–	74%	22%	8.1%	18.7%	15.1%	64.7%	Active	inactive	75%	–
Nc1nccc(-c2c(C(F)(F)F)nc3ccccn23)n1	92.2%	74%	56.3%	–	100%	71%	56.5 µM	53.7 µM	–	–	–	–	–	–	–	–	–	–	–
Cc1ccc(Nc2nccc(-c3c(C)nc4ccccn34)n2)cc1	100%	94.2%	89.4%	95.2%	88.5%	100%	0.0197 µM	0.059 µM	–	77.5%	20.9%	4.7%	60.8%	25.3%	14.7%	Active	inactive	59%	–
Nc1nccc(-c2ccnc3ccccc23)n1	100%	77.4%	9.4%	–	100%	78.2%	> 50 µM	40.2 µM	–	–	–	–	–	–	–	–	–	–	inactive
Cc1nc2ccccn2c1-c1ccnc(Nc2ccc(C=O)s2)n1	57.8%	49.5%	88.1%	85.4%	75.9%	100%	1.54 µM	4.27 µM	–	48%	13.9%	42.5%	54.5%	15.7%	22.2%	Active	inactive	52%	–
Nc1nccc(-c2cnc3ccccc3c2)n1	38.5%	31.9%	–	–	100%	59.3%	> 50 µM	> 50 µM	inactive	–	–	–	–	–	–	–	–	–	inactive
Cc1nc2ccccn2c1-c1ccnc(Nc2ccc(C(F)(F)F)cc2)n1	85.6%	64.5%	84.8%	88.6%	83.4%	100%	0.034 µM	0.066 µM	–	–	–	–	–	–	–	–	–	60%	–
Cc1ccc(Nc2nccc(-c3cnc4ccccc4c3)n2)cc1	87.7%	59.5%	–	30.3%	100%	46.3%	–	50 µM	inactive	–	–	–	–	–	–	–	–	73%	–
Cc1ccc(Nc2nccc(-c3c(C(F)(F)F)nc4ccccn34)n2)cc1	100%	100%	100%	100%	100%	100%	0.175 µM	0.044 µM	–	–	–	–	–	–	–	Active	inactive	–	–
FC(F)(F)c1ccc(Nc2nccc(-c3ccnc4ccccc34)n2)cc1	91.8%	87.3%	–	100%	100%	100%	1.72 µM	1.65 µM	inactive	–	–	–	–	–	–	–	–	–	–

From ChEMBL document CHEMBL1153702, “Synthesis and cytotoxic activity of 2-methylimidazo[1,2-a]pyridine- and quinoline-substituted 2-aminopyrimidine derivatives” (Eur J Med Chem, 2010)
